In ChEMBL document CHEMBL1629579, “Correlating echinocandin MIC and kinetic inhibition of fks1 mutant glucan synthases for Candida albicans: implications for interpretive breakpoints” (Antimicrob Agents Chemother, 2009):
In brackets after ≈: the same amount, converted by molar mass. Numbered stars: 1 amine (or outer) side, 2 acyl side, 3 side chain; on linkers, the order of the positions; unused ones are H or OH. Bridge positions count the residues as written; N and C are the ends. Square brackets hold non-standard residues; d marks the D form. Peptide text beside a SMILES is read from it. * marks the point of attachment. hTyr(3S-OH,4S-OH,3'-OSO3H) = N[C@H](C(=O)O)[C@H](O)[C@@H](O)c1ccc(O)c(OS(=O)(=O)O)c1; Orn(4R-OH,5R-OH) = O=C([C@H](C[C@@H](O)[C@@H](O)N[*:3])N[*:1])[*:2]; Pro(3S-OH,4S-Me) = C[C@H]1CN[C@H](C(=O)O)[C@H]1O; X1 = CCCCCOc1ccc(-c2cc(-c3ccc(C(=O)*)cc3)no2)cc1; Gln(3R-OH) = NC(=O)C[C@@H](O)[C@H](N)C(=O)O; Hyp = O=C(O)[C@@H]1C[C@@H](O)CN1

Legend:
[1] = test system: Candida albicans; test: Antimicrobial activity against Candida albicans SC5314 by M27-A3 method; type: functional
Outline: (§1)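 Broth microdilution per CLSI M27-A3 in RPMI 1640, with and without 50% human serum, in triplicate. C. krusei ATCC 6258 and C. parapsilosis ATCC 22019 served as quality-control strains. MIC reported as arithmetic mean of three repetitions on separate days.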

[2] = test system: Candida albicans; test: Antimicrobial activity against Candida albicans 36082 by M27-A3 method; type: functional; outline: as §1
[3] = test system: Candida albicans; test: Antimicrobial activity against Candida albicans 36082 by M27-A3 method in presence of 50% human serum; type: functional
Outline: (§2)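 Broth microdilution per CLSI M27-A3 in RPMI 1640, done in triplicate on three separate days. Each strain was tested with and without 50% human serum. C. krusei ATCC 6258 and C. parapsilosis ATCC 22019 served as QC strains. Arithmetic means are reported, and geometric means were used for comparison.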

[4] = test system: Candida albicans; test: Antimicrobial activity against Candida albicans 90028 by M27-A3 method in presence of 50% human serum; type: functional; outline: as §2
[5] = test system: Candida albicans; test: Antimicrobial activity against Candida albicans 1002 by M27-A3 method; type: functional; outline: as §1
[6] = test system: Candida albicans; test: Antimicrobial activity against Candida albicans 3107 by M27-A3 method in presence of 50% human serum; type: functional; outline: as §2
[7] = test system: Candida albicans; test: Antimicrobial activity against Candida albicans 3795 by M27-A3 method in presence of 50% human serum; type: functional; outline: as §2
[8] = test system: Candida albicans; test: Antimicrobial activity against Candida albicans 119 harboring FKS1 T1921C mutant gene and FKS1 hotspot1 F641L mutant gene by M27-A3 method; type: functional; outline: as §2
[9] = test system: Candida albicans; test: Antimicrobial activity against Candida albicans 119 harboring FKS1 T1921C mutant gene and FKS1 hotspot1 F641L mutant gene by M27-A3 method in presence of 50% human serum; type: functional; outline: as §2
[10] = test system: Candida albicans; test: Antimicrobial activity against Candida albicans 2762 harboring FKS1 T1922C mutant gene and FKS1 hotspot1 F641S mutant gene by M27-A3 method in presence of 50% human serum; type: functional; outline: as §2
[11] = test system: Candida albicans; test: Antimicrobial activity against Candida albicans 205 harboring FKS1 T1933C mutant gene and FKS1 hotspot1 S645P mutant gene by M27-A3 method in presence of 50% human serum; type: functional; outline: as §2
[12] = test system: Candida albicans; test: Antimicrobial activity against Candida albicans 89 harboring FKS1 C1934A mutant gene and FKS1 hotspot1 S645Y mutant gene by M27-A3 method; type: functional; outline: as §2
[13] = test system: Candida albicans; test: Antimicrobial activity against Candida albicans 149 harboring FKS1 G1942T mutant gene and FKS1 hotspot1 D648Y mutant gene by M27-A3 method; type: functional; outline: as §2
[14] = test system: Candida albicans; test: Antimicrobial activity against Candida albicans 122 harboring FKS1 C1946A mutant gene and FKS1 hotspot1 P649H mutant gene by M27-A3 method; type: functional; outline: as §2
[15] = test system: Candida albicans; test: Antimicrobial activity against Candida albicans 121 harboring FKS1 G4082A mutant gene and FKS1 hotspot2 R1361H mutant gene by M27-A3 method; type: functional; outline: as §2
[16] = test system: Candida albicans; test: Antimicrobial activity against Candida albicans 194 harboring FKS1 C1934T/G4082R mutant gene and FKS1 hotspot1 S645F mutant gene and FKS1 hotspot2 R1361R/H mutant gene by M27-A3 method; type: functional; outline: as §2
[17] = test system: Candida albicans; test: Antimicrobial activity against Candida albicans 194 harboring FKS1 C1934T/G4082R mutant gene and FKS1 hotspot1 S645F mutant gene and FKS1 hotspot2 R1361R/H mutant gene by M27-A3 method in presence of 50% human serum; type: functional; outline: as §2
[18] = test system: Candida albicans; test: Antimicrobial activity against Candida albicans 90 harboring FKS1 G4082R mutant gene and FKS1 hotspot2 R1361R/H mutant gene by M27-A3 method; type: functional; outline: as §2
[19] = test system: Candida albicans; test: Antimicrobial activity against Candida albicans 90 harboring FKS1 G4082R mutant gene and FKS1 hotspot2 R1361R/H mutant gene by M27-A3 method in presence of 50% human serum; type: functional; outline: as §2
[20] = test system: Candida albicans; test: Antimicrobial activity against Candida albicans A15-10 harboring FKS1 T1933C mutant gene and FKS1 hotspot1 S645P mutant by M27-A3 method in presence of 50% human serum; type: functional; outline: as §2
[21] = Inhibition of Candida albicans 36082 1,3-beta-D-glucan synthase subunit FKS1p
Outline: (§3)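 Enzyme is product-entrapped 1,3-β-D-glucan synthase, enriched from membranes of each strain grown at 37°C with shaking in YPD broth to early stationary phase. Filtration polymerization assay uses [3H]UDPG, started by adding enzyme and run 60 min at 25°C. Echinocandins are added as serial dilutions, with 1% DMSO controls for anidulafungin. IC50 is from a variable-slope sigmoidal fit; values are triplicate arithmetic means.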

[22] = Inhibition of Candida albicans 3107 1,3-beta-D-glucan synthase subunit FKS1p; outline: as §3
[23] = Inhibition of Candida albicans 3795 1,3-beta-D-glucan synthase subunit FKS1p; outline: as §3
[24] = Inhibition of Candida albicans 177 1,3-beta-D-glucan synthase subunit FKS1p T1922C mutant; outline: as §3
[25] = Inhibition of Candida albicans 2762 1,3-beta-D-glucan synthase subunit FKS1p T1922C mutant; outline: as §3
[26] = Inhibition of Candida albicans 122 1,3-beta-D-glucan synthase subunit FKS1p C1946A mutant; outline: as §3
[27] = Inhibition of Candida albicans 121 1,3-beta-D-glucan synthase subunit FKS1p G4082A mutant; outline: as §3
[28] = test system: Candida albicans; test: Activity at Candida albicans 1002 1,3-beta-D-glucan synthase subunit FKS1p
Outline: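 Glucan synthase from cells grown at 37°C with vigorous shaking to early stationary phase in YPD. Membrane enzyme enriched by product entrapment. Serial echinocandin dilutions; ANF controls held 1% DMSO. Reaction started by adding enzyme, run 60 min at 25°C in a filtration polymerization assay, stopped on ice. IC50 from a variable-slope sigmoidal fit; means of three repetitions on separate days.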

[29] = test system: Candida albicans; test: Activity at Candida albicans 2762 1,3-beta-D-glucan synthase subunit FKS1p T1922C mutant
Outline: (§4)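 Product-entrapped 1,3-β-D-glucan synthase from cells grown in YPD at 37°C to early stationary phase. Wells held 50 mM HEPES pH 7.5, 10% glycerol, 1.5 mg/ml BSA, 25 mM KF, 1 mM EDTA, 25 μM GTP-γ-S, 1 μg enzyme and [3H]UDPG (0.015–2 mM). Reactions ran 60 min at 25°C. Vmax and Km came from Lineweaver-Burke plots, in triplicate.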

[30] = test system: Candida albicans; test: Activity at Candida albicans 85 1,3-beta-D-glucan synthase subunit FKS1p C1934T mutant; outline: as §4
[31] = test system: Candida albicans; test: Activity at Candida albicans 122 1,3-beta-D-glucan synthase subunit FKS1p C1946A mutant; outline: as §4
[32] = test system: Candida albicans; test: Activity at Candida albicans A15-10 1,3-beta-D-glucan synthase subunit FKS1p T1933C mutant

Compound: CC[C@H](C)C[C@H](C)CCCCCCCCC(=O)N[C@H]1C[C@@H](O)[C@@H](NCCN)NC(=O)[C@@H]2[C@@H](O)CCN2C(=O)[C@H]([C@H](O)CCN)NC(=O)[C@H]([C@H](O)[C@@H](O)c2ccc(O)cc2)NC(=O)[C@@H]2C[C@@H](O)CN2C(=O)[C@H]([C@@H](C)O)NC1=O [CASPOFUNGIN]
- MIC [1]: 0.42 µg/mL (≈ 0.384 µM)
- MIC [2]: 0.21 µg/mL (≈ 0.192 µM)
- MIC [3]: 0.25 µg/mL
- MIC [4]: 0.25 µg/mL
- MIC [5]: 0.33 µg/mL (≈ 0.302 µM)
- MIC [6]: 0.33 µg/mL
- MIC [7]: 0.5 µg/mL
- MIC [8]: 2 µg/mL (≈ 1.83 µM)
- MIC [9]: 8 µg/mL
- MIC [10]: 8 µg/mL
- MIC [11]: 8 µg/mL
- MIC [12]: 8 µg/mL (≈ 7.32 µM)
- MIC [13]: 2.67 µg/mL (≈ 2.44 µM)
- MIC [14]: 4 µg/mL (≈ 3.66 µM)
- MIC [15]: 2 µg/mL (≈ 1.83 µM)
- MIC [16]: 4 µg/mL (≈ 3.66 µM)
- MIC [17]: 8 µg/mL
- MIC [18]: 1 µg/mL (≈ 0.915 µM)
- MIC [19]: 4 µg/mL
- MIC [20]: 16 µg/mL
- IC50 [21]: 0.0009 µg/mL (≈ 0.000823 µM)
- Ki [21]: 0.00095 µg/mL (≈ 0.000869 µM)
- Ki [22]: 0.00879 µg/mL (≈ 0.00804 µM)
- IC50 [23]: 0.00144 µg/mL (≈ 0.00132 µM)
- Ki [23]: 0.00467 µg/mL (≈ 0.00427 µM)
- IC50 [24]: 1.091 µg/mL (≈ 0.998 µM)
- Ki [24]: 1.8176 µg/mL (≈ 1.66 µM)
- IC50 [25]: 0.91 µg/mL (≈ 0.832 µM)
- Ki [25]: 0.49893 µg/mL (≈ 0.456 µM)
- IC50 [26]: 0.08266 µg/mL (≈ 0.0756 µM)
- Ki [26]: 0.29167 µg/mL (≈ 0.267 µM)
- IC50 [27]: 0.03372 µg/mL (≈ 0.0308 µM)
- Ki [27]: 0.308 µg/mL (≈ 0.282 µM)
- Km [28]: 122 µM
- Vmax [28]: 5.8 nmol/min
- Km [29]: 108 µM
- Vmax [29]: 3.57 nmol/min
- Km [30]: 25 µM
- Vmax [30]: 1.83 nmol/min
- Km [31]: 152 µM
- Vmax [31]: 1.95 nmol/min
- Km [32]: 91 µM
- Vmax [32]: 3.26 nmol/min

Compound: CCCCCOc1ccc(-c2cc(-c3ccc(C(=O)N[C@H]4C[C@@H](O)[C@@H](O)NC(=O)[C@@H]5[C@@H](O)[C@@H](C)CN5C(=O)[C@H]([C@H](O)CC(N)=O)NC(=O)[C@H]([C@H](O)[C@@H](O)c5ccc(O)c(OS(=O)(=O)O)c5)NC(=O)[C@@H]5C[C@@H](O)CN5C(=O)[C@H]([C@@H](C)O)NC4=O)cc3)no2)cc1 [MICAFUNGIN] (X1-[Orn(4R-OH,5R-OH)]T[Hyp][hTyr(3S-OH,4S-OH,3'-OSO3H)][Gln(3R-OH)][Pro(3S-OH,4S-Me)]; lactam 1-C)
- MIC [1]: 0.05 µg/mL (≈ 0.0394 µM)
- MIC [2]: 0.03 µg/mL (≈ 0.0236 µM)
- MIC [3]: 1 µg/mL
- MIC [4]: 0.5 µg/mL
- MIC [5]: 0.04 µg/mL (≈ 0.0315 µM)
- MIC [6]: 0.5 µg/mL
- MIC [7]: 0.5 µg/mL
- MIC [8]: 0.33 µg/mL (≈ 0.26 µM)
- MIC [9]: 8 µg/mL
- MIC [10]: 16 µg/mL
- MIC [11]: 8 µg/mL
- MIC [12]: 4 µg/mL (≈ 3.15 µM)
- MIC [13]: 0.83 µg/mL (≈ 0.653 µM)
- MIC [14]: 0.83 µg/mL (≈ 0.653 µM)
- MIC [15]: 0.25 µg/mL (≈ 0.197 µM)
- MIC [16]: 2.67 µg/mL (≈ 2.1 µM)
- MIC [17]: 8 µg/mL
- MIC [18]: 0.5 µg/mL (≈ 0.394 µM)
- MIC [19]: 4 µg/mL
- MIC [20]: 8 µg/mL
- IC50 [21]: 0.0102 µg/mL (≈ 0.00803 µM)
- Ki [21]: 0.02353 µg/mL (≈ 0.0185 µM)
- IC50 [22]: 0.01472 µg/mL (≈ 0.0116 µM)
- Ki [22]: 0.04187 µg/mL (≈ 0.033 µM)
- IC50 [23]: 0.03889 µg/mL (≈ 0.0306 µM)
- Ki [23]: 0.05864 µg/mL (≈ 0.0462 µM)
- IC50 [24]: 1.441 µg/mL (≈ 1.13 µM)
- Ki [24]: 4.40423 µg/mL (≈ 3.47 µM)
- IC50 [25]: 1.693 µg/mL (≈ 1.33 µM)
- Ki [25]: 1.44788 µg/mL (≈ 1.14 µM)
- IC50 [26]: 0.9246 µg/mL (≈ 0.728 µM)
- Ki [26]: 2.58853 µg/mL (≈ 2.04 µM)
- IC50 [27]: 0.4982 µg/mL (≈ 0.392 µM)
- Ki [27]: 0.84048 µg/mL (≈ 0.662 µM)
- Km [28]: 122 µM
- Vmax [28]: 5.8 nmol/min
- Km [29]: 108 µM
- Vmax [29]: 3.57 nmol/min
- Km [30]: 25 µM
- Vmax [30]: 1.83 nmol/min
- Km [31]: 152 µM
- Vmax [31]: 1.95 nmol/min
- Km [32]: 91 µM
- Vmax [32]: 3.26 nmol/min
